# Source: PubChem BioAssay (Johns Hopkins Ion Channel Center)
# The list is not random: actives were taken first. Their share in the collection is about 3.8%.
# KCNQ1 block: inhibitors of human KCNQ1 channel, primary screen, cell-based, thallium flux, high-throughput | CHO-K1 KCNQ1, FluxOR thallium flux fluorescence; hits give high values | B-score at 10 µM | hit rate 1.3% among 310,000 | AID 2642, 2010;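 active = compounds whose thallium flux B-score, printed positive for inhibition, exceeds three library SD while starting fluorescence stays within three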;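 note: channel opened by potassium depolarization with thallium stimulus after 20 min compound exposure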
# KCNK3 block: human KCNK3 channel inhibitors, primary screen, CHO cells, FluxOR thallium flux, B-score | hit rate 0.84% among 340,000 | AID 602410, 2012 | FluxOR fluorescence; hits give low values | Potassium channel subfamily K member 3 (Homo sapiens), O14649 | B-score at 10 µM;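 active = B-score under library mean minus 4 SD, starting fluorescence ratio at most library mean plus 5 SD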;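 note: more negative B-score means stronger inhibition of thallium flux through KCNK3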
# KCNQ1 act: potentiators or activators of KCNQ1 channel, primary screen, cell-based, thallium flux, high-throughput; B-score at 10 µM; Potassium voltage-gated channel subfamily KQT member 1 (Homo sapiens), P51787; CHO-K1 KCNQ1, thallium flux FluxOR fluorescence; hits give high values; AID 2648, 2010; hit rate 0.35% among 310,000;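 active = fluorescence ratio B-score, a plate-corrected score, at least three library SD, with initial intensity B-score within 5 SD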
#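 System: CHO-K1 cells stably expressing KCNQ1 / Medium: assay buffer for compound exposure, DMSO matched across wells / Reagent: thallium- and potassium-containing depolarizing buffer / Compound: one concentration, matched DMSO / Incubation: 20 min compound pretreatment at room temperature / Measured by: kinetic FluxOR fluorescence, 10 s baseline plus 110 s post-stimulus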
# Kir21 block: inhibitors of mouse Kir2.1 inward-rectifier potassium channel | Inward rectifier potassium channel 2 (Mus musculus), P35561 | HEK293-Kir2.1, FluxOR thallium flux fluorescence; hits give low values | B-score at 10 µM | hit rate 0.85% among 310,000;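 active = fluorescence ratio B-score at or below minus 3 SD of library scores, with starting-brightness B-score within 2 SD, cut at about -4.2 in these data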;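 note: channel flux triggered by added potassium and thallium sulfate stimulus; B-score of peak minus minimum fluorescence over baseline after thallium stimulus; more negative B-score means stronger Kir2.1 block with less thallium influx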
# hERG protect: hERG rescue from dofetilide block, primary screen, cell-based, CHO-hERG, FluxOR thallium flux, dofetilide IC70; Voltage-gated inwardly rectifying potassium channel KCNH2 (Homo sapiens), Q12809; dofetilide IC70 present; activation (rescue from dofetilide block), less the hit threshold, % at 10 µM; hit rate 0.51% among 310,000; AID 1511, 2009;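 active = activation above the mean of controls blocked by dofetilide plus 5 SD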;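 note: thallium influx through hERG after potassium depolarization seen as dye fluorescence rise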
# KCNK9 inh: KCNK9 potassium channel inhibitors, primary screen, HEK293 cells, thallium flux | FluxOR thallium flux fluorescence; hits give low values | AID 488922, 2010 | hit rate 1.2% among 310,000 | B-score at 10 µM | Potassium channel subfamily K member 9 (Homo sapiens), Q9NPC2;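 active = ratio B-score over 3 SD below the library mean, with starting fluorescence within 5 SD of its mean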;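 note: negative B-score means less thallium flux so channel inhibition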
# KCNQ1 inh valid: KCNQ1 potassium channel inhibitors, confirmation, cell-based, Tl flux, duplicate; shares compounds with KCNQ1 block; KCNQ1 cell line, FluxOR thallium flux fluorescence; inhibition, % at 10 µM; hit rate 93% among 1,600;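 active = primary screen active, with duplicate mean exceeding buffer control mean plus 3 SD of buffer wells, cut at about 28% in these data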;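 note: 0% = buffer control ratio and 100% = XE991 inhibitor control ratio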
# CHO KCNQ1 ctr: thallium flux effects in parental CHO cells, counter-screen for KCNQ1 inhibitor project, cell-based, Tl flux. parental CHO-K1, FluxOR thallium flux fluorescence ratio; hits give low values; zero means no signal rise above baseline. shares compounds with KCNQ1 block. fluorescence ratio (Tl flux) at 10 µM. hit rate 21% among 1,600;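 active = mean of duplicate thallium-flux fluorescence ratios in parental host cells more than 5 SD below the buffer control mean, cut at about 0.38 in these data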;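 note: ratio is peak minus minimum fluorescence divided by baseline fluorescence; actives read low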
# KCNQ2 spec: KCNQ2 channel inhibition, selectivity assay for KCNQ1 inhibitor project, cell-based. shares compounds with KCNQ1 block. KCNQ2 cells, FluxOR thallium flux fluorescence. inhibition, % at 10 µM. hit rate 71% among 1,600. AID 651746, 2012;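 active = mean percent inhibition of the KCNQ2 thallium signal more than 5 SD above the buffer-only control wells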;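 note: KCNQ2 expressed in CHO cells; 0% = buffer control wells and 100% = XE-991 inhibitor control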
# Target sequence (O88943 whole entry, looked up): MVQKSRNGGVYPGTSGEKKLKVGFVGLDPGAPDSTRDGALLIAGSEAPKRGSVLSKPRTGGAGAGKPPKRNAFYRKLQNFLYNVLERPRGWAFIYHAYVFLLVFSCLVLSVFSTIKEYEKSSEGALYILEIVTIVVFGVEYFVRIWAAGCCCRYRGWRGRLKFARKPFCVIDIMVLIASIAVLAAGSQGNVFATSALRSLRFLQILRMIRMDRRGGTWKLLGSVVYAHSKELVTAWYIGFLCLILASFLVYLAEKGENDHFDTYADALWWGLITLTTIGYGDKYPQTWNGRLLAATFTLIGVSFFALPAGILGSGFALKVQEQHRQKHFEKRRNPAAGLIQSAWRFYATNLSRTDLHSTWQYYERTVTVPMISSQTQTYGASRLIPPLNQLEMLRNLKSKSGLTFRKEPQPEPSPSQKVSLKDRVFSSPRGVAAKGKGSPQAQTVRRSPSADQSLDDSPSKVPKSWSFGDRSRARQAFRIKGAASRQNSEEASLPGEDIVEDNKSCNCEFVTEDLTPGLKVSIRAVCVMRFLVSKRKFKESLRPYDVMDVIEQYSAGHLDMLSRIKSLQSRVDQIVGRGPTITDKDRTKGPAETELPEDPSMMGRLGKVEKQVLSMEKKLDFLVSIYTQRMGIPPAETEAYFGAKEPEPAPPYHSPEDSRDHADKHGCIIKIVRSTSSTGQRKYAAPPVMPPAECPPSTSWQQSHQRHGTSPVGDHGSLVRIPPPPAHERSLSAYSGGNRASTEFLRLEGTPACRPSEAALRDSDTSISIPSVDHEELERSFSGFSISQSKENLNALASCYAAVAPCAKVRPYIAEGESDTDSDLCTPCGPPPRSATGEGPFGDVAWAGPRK
# KCNQ1 KCNE1 spec: KCNQ1/KCNE1 channel inhibition, selectivity assay for KCNQ1 inhibitor project, CHO-K1 cells, thallium flux, FluxOR. shares compounds with KCNQ1 block. FluxOR thallium flux fluorescence. inhibition, % at 10 µM. hit rate 77% among 1,600. AID 652147, 2013;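 active = mean percent inhibition of duplicate wells above the buffer-only control mean plus 3 SD of those controls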;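 note: 0% = buffer only wells and 100% = XE-991 inhibitor control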
# KCNK9 inh conf: KCNK9 potassium channel inhibitors, confirmation, HEK293 cells, thallium flux, duplicate; inhibition, % at 10 µM; hit rate 43% among 4,900; FluxOR thallium flux fluorescence; shares compounds with KCNK9 inh;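 active = thallium signal inhibited by more than 5 SD of the compound-free buffer control wells, on both duplicate plates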;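 note: 0% = assay buffer control wells without compound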
# Kir21 sel: mouse Kir2.1 channel inhibition, confirmation, selectivity assay for KCNK9 modulator project, cell-based, HEK293, thallium flux | shares compounds with KCNK9 inh | Kir2.1 cells, FluxOR thallium flux fluorescence | inhibition, % at 10 µM | hit rate 4% among 4,900;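 active = thallium signal drop more than 5 SD beyond the mean of the no-compound control wells, seen in both duplicate plates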;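 note: signal is fluorescence rise after thallium addition divided by baseline fluorescence; plate controls were assay buffer only for no effect and full block by chlorpromazine control for full effect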
# KCNK9 uninduced: thallium flux in non-induced HEK293 cells, confirmation, counter-screen for KCNK9 inhibitor project, cell-based, second counter screen, non-induced KCNK9-HEK293. shares compounds with KCNK9 inh. FluxOR thallium flux. inhibition, % at 10 µM. hit rate 40% among 4,900. AID 492997, 2010;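 active = thallium signal drop beyond 5 SD of the untreated control mean, on both duplicate plates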;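 note: plate controls were buffer only IC0 wells for no effect and SID17386958 at its maximal inhibitory level for full effect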
# An asterisk follows results filed as active; i = inactive; · = no result shown.
SMILES,KCNQ1 block,KCNK3 block,KCNQ1 act,Kir21 block,hERG protect,KCNK9 inh,KCNQ1 inh valid,CHO KCNQ1 ctr,KCNQ2 spec,KCNQ1 KCNE1 spec,KCNK9 inh conf,Kir21 sel,KCNK9 uninduced
O=C(Nc1ccc(Cl)cc1)Nc1ccccc1NS(=O)(=O)c1cccs1,7*,i,i,-1.8,-6,-10*,81*,0.56,66%*,i,32%*,i,i
O=C(Nc1cccc(Cl)c1)Nc1cc(S(=O)(=O)N2CCCCC2)ccc1Cl,8*,i,i,1.9,-31,i,104*,0.47,67%*,105%*,i,i,i
c1ccc(CC2CCN(C3=Nc4cccc5cccc3c45)CC2)cc1,13*,i,i,-1.4,-35,-9*,150*,0.34*,121%*,135%*,36%*,35%*,38%*
Cc1ccccc1NC(=O)c1cc[n+]([O-])cc1,i,i,i,-0.15,-7,i,·,·,·,·,·,·,·
CCOC(=O)c1cc2c(=O)n3ccccc3nc2n(CC(C)C)c1=NC(=O)c1ccco1,i,i,i,-0.25,-12,i,·,·,·,·,·,·,·
CCN(CC(=O)Nc1cc(S(=O)(=O)N2CCCCC2)ccc1Cl)Cc1ccccc1,11*,i,i,-1.5,-14,i,86*,0.4,104%*,136%*,i,i,i
CC(Cc1cccs1)NC(=S)Nc1ccc(Cl)cc1 (configuration not stated),8*,i,i,-4.2*,-21,-10*,50*,0.49,67%*,66%*,38%*,i,i
O=C(NCc1ccccc1)c1cccc(COc2cccc(Cl)c2)c1,8*,-11*,i,0.86,-20,i,126*,0.35*,95%*,156%*,·,·,·
